Key:
[1] = tested on: Thiobarbituric acid reactive substances (TBARS); assay: TBARS in whole liver homogenate; format: in vivo, female Sprague-Dawley rats; details: data not shown
Outline: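 Female Sprague-Dawley rats were gavaged once daily, 5 days/week for 21 days. Groups: test compound at 5.0 mg/kg in corn oil (2 mL/kg, n=9), corn-oil vehicle (n=9), or a reference peroxisome proliferator at 7.5 mg/kg/day in water/methylcellulose (n=8). Euthanasia was 3 days (1 day for the reference agent) after the last dose. TBARS were measured fluorometrically in whole liver homogenate.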

[2] = rat, in vivo; cited from earlier work
[3] = tested on: reduced to oxidized glutathione; assay: Total and oxidized glutathione; format: in vivo, female Sprague-Dawley rats; details: data not shown
Outline: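 Female Sprague-Dawley rats were gavaged for 21 days (5 days/week) with test compound at 5.0 mg/kg in corn oil (n=9), vehicle (n=9), or a reference peroxisome proliferator at 7.5 mg/kg/day (n=8), then killed by CO2. Liver and uterus aliquots were homogenized immediately in 5% 5-sulfosalicylic acid. Total and oxidized glutathione were measured by enzymatic recycling, and the GSH:GSSG ratio was derived.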

[4] = Levels of N-EtFOSE and metabolites in liver and serum; format: in vivo, female Sprague-Dawley rats; details: for %TD in Serum (× 10^-3) / %TD in Serum: assuming serum volume of 4.86 mL/100 mg; for Liver: serum ratio: N-EtFOSE-treated female rats, mean
[5] = tested on: Catalase; assay: Catalase activity in liver and uterus; format: in vivo, female Sprague-Dawley rats; details: Figure 5
Outline: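 Female Sprague-Dawley rats were gavaged once daily, 5 days/week for 21 days, with test compound at 5.0 mg/kg in corn oil (2 mL/kg) or with vehicle. A positive control peroxisome proliferator was given at 7.5 mg/kg/day in water/methylcellulose. H2O2 was added to liver or uterus homogenate in potassium phosphate buffer (pH 7.8), and H2O2 loss at 240 nm was followed for 2 min. Results are milli-k units/mg Lowry protein, compared by ANOVA with Dunnett's test.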

[6] = tested on: GPx-1; assay: GPx-1 activity; format: in vivo, female Sprague-Dawley rats; details: Figure 6
Outline: (§1)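 Rats were dosed orally for 21 days (5 days/week) with test compound at 5.0 mg/kg/day in corn oil, with vehicle, or with a positive control. Liver and uterus homogenates were assayed in a coupled glutathione reductase/NADPH system, reading NADPH decrease at 340 nm. H2O2 was the substrate for GPx-1 and cumene hydroperoxide for total GPx. Results are milliunits/mg Lowry protein, analysed by ANOVA and Dunnett's test (p<0.05).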

[7] = tested on: total SOD; assay: Total SOD activity in liver and uterus; format: in vivo, female Sprague-Dawley rats; details: Figure 4
[8] = tested on: peroxisomal acyl Co-A oxidase (AOX); assay: Peroxisomal acyl Co-A oxidase activity in liver homogenates; format: in vivo, female Sprague-Dawley rats; details: for AOX activity in liver, change versus control (significance): Figure 3; for Increase of peroxisomal AOX activity in liver compared to control: oral 21 days, N-EtFOSE increase p = 0.35
[9] = tested on: Manganese superoxide dismutase (MnSOD); assay: MnSOD activity in liver and uterus; format: in vivo, female Sprague-Dawley rats; details: Figure 4; for MnSOD activity in the liver, change versus control: ciprofibrate p = 0.07
[10] = tested on: copper zinc superoxide dismutase (CuZnSOD); assay: CuZnSOD activity in liver and uterus; format: in vivo, female Sprague-Dawley rats; details: Figure 4
[11] = tested on: Total GPx; assay: Total GPx activity; format: in vivo, female Sprague-Dawley rats; details: Figure 6
Outline: as §1

[12] = Histopathological evaluation of H&E stained liver and uterus sections; format: in vivo, female Sprague-Dawley rats
[13] = format: in vivo, female Sprague-Dawley rats; details: oral 21 days, N-EtFOSE 5.0 mg/kg or ciprofibrate 7.5 mg/kg/day
[14] = sheep; ref Vitayavirasuk and Bowen, 1999; cited from earlier work
[15] = rat, in vivo; cited from earlier work; remark: listed apart in the source
[16] = sheep, in vivo; cited from earlier work
[17] = human blood; ref Kärrman et al., 2006b; cited from earlier work
[18] = percentage of the total N-EtFOSE dose
[19] = percentage of the total N-EtFOSE dose, recovery adjusted

SMILES | TBARS in the liver [1] | GSH:GSSG ratio in the liver [3] | GSH:GSSG ratio in the uterus [3] | %TD in Serum (× 10^-3) [4, 18] | Catalase activity in the liver, change versus control [5] | Catalase activity in the uterus, change versus control [5] | GPx-1 activity in the liver, change versus control [6] | GPx-1 activity in the uterus, change versus control [6] | Total SOD activity in the liver, change versus control [7] | Total SOD activity in the uterus, change versus control [7] | AOX activity in liver, change versus control (significance) [8] | Increase of peroxisomal AOX activity in liver compared to control [8] [fold] | MnSOD activity in the liver, change versus control [9] | MnSOD activity in the uterus, change versus control [9] | CuZnSOD activity in the liver, change versus control [10] | CuZnSOD activity in the uterus, change versus control [10] | Total GPx activity in the liver, change versus control [11] | Total GPx activity in the uterus, change versus control [11] | Liver: serum ratio [4] | %TD in Liver [4, 19] [%TD] | other results
CCN(CCO)S(=O)(=O)C(F)(F)C(F)(F)C(F)(F)C(F)(F)C(F)(F)C(F)(F)C(F)(F)C(F)(F)F [N-EtFOSE, N-Ethyl perfluorooctanesulfonamidoethanol] | Neither N-EtFOSE nor ciprofibrate had an effect | Neither N-EtFOSE nor ciprofibrate had an effect | Neither N-EtFOSE nor ciprofibrate had an effect | 0.42 ± 0.20 (× 10^-3) (n=5) %TD (× 10^-3) | not significantly altered | significantly increased | No significant change | no effect | significantly increased | significantly increased | did not reach statistical significance | 16 | significantly increased | only exception | significantly increased | significantly increased | No significant change | significant decrease |  |  | Doses causing a reduced body weight gain in pregnant rats [2]: > 5 mg/kg body weight/day; Uncorrected N-EtFOSE level in the liver ([4]; rat, in vivo): c Corrected N-EtFOSE levels in the liver are not reported because of the poor recovery rate (2.5±1%); uncorrected N-EtFOSE levels group were low, with 4.6 ± 4.7 ppb in N-EtFOSE-treated animals and 7.8 ± 1.3 ppb in control animals.; Histopathological evaluation of H&E stained liver and uterus slices ([12]; rat, in vivo, po): did not reveal pathological changes; Survival and clinical signs of toxicity [13]: no clinical findings; Ratio of Organ Weight to Body Weight, Kidney ([13]; mean ± SD): 6.8 ± 0.4%; Ratio of Organ Weight to Body Weight, Spleen ([13]; mean ± SD): 2.7 ± 0.2 % (× 10^-3); Ratio of Organ Weight to Body Weight, Uterus ([13]; mean ± SD): 1.6 ± 0.3%
O=S(=O)(O)C(F)(F)C(F)(F)C(F)(F)C(F)(F)C(F)(F)C(F)(F)C(F)(F)C(F)(F)F [PFOS, perfluorooctane sulfonic acid] |  |  |  |  |  |  |  |  |  |  |  |  |  |  |  |  |  |  | 2.3 | 6.23 ± 0.95 | %TD in Serum [4, 18]: 3.86 ± 0.86 %TD; Share of the total N-EtFOSE dose in the serum and liver ([4]; serum plus liver): approximately 9.5±1.2%
NS(=O)(=O)C(F)(F)C(F)(F)C(F)(F)C(F)(F)C(F)(F)C(F)(F)C(F)(F)C(F)(F)F [FOSA, perfluorooctanesulfonamide] |  |  |  | 25.3 ± 6.1 (× 10^-3) %TD (× 10^-3) |  |  |  |  |  |  |  |  |  |  |  |  |  |  |  | 0.29 ± 0.06 | plasma-to-whole blood ratio [14]: 0.04; half-life [15]: approximately 100 hours; Kp at 3 days after the last dose ([4]; female, Sprague-Dawley, rat, in vivo): 10.1; elimination phase half-life [16]: 63.4 h; mean plasma-to-whole blood ratio [17]: 0.2
O=S(=O)(NCCO)C(F)(F)C(F)(F)C(F)(F)C(F)(F)C(F)(F)C(F)(F)C(F)(F)C(F)(F)F [FOSE, perfluorooctanesulfonamidoethanol] |  |  |  | 0.07 ± 0.03 (× 10^-3) %TD (× 10^-3) |  |  |  |  |  |  |  |  |  |  |  |  |  |  | 6.4 |  | %TD in Liver (× 10^-3) [4, 19]: 0.58 ± 0.35 (× 10^-3) %TD (× 10^-3)
CCN(CC(=O)O)S(=O)(=O)C(F)(F)C(F)(F)C(F)(F)C(F)(F)C(F)(F)C(F)(F)C(F)(F)C(F)(F)F [N-EtFOSAA, N-ethyl perfluorooctanesulfonamidoacetate] |  |  |  |  |  |  |  |  |  |  |  |  |  |  |  |  |  |  | 1.3 | 0.43 ± 0.13 | %TD in Serum [4, 18]: 0.38 ± 0.17 %TD
CC(C)(Oc1ccc(C2CC2(Cl)Cl)cc1)C(=O)O (stereo not shown) [Ciprofibrate, reference compound] | Neither N-EtFOSE nor ciprofibrate had an effect | Neither N-EtFOSE nor ciprofibrate had an effect | Neither N-EtFOSE nor ciprofibrate had an effect |  | not significantly altered | did not alter | significantly decreased | decreased only in the liver | not significant effect | did not significantly alter | significant increase | 300 | tended to be increased | significantly decreased | not significant effect | increased | significantly decreased | significantly decreased |  |  | Histopathological evaluation of H&E stained liver and uterus slices ([12]; oral 21 days, data not shown): did not reveal pathological changes; Survival and clinical signs of toxicity [13]: no clinical findings; Organ weight, Kidney ([13]; mean ± SD): 1.69 ± 0.05 g; Organ weight, Liver ([13]; mean ± SD): 13 ± 0.97 g; Organ weight, Spleen ([13]; mean ± SD): 0.58 ± 0.04 g; Organ weight, Uterus ([13]; mean ± SD): 0.31 ± 0.06 g; Ratio of Organ Weight to Body Weight, Liver ([13]; mean ± SD): 5.9 ± 0.3 %; Ratio of Organ Weight to Body Weight, Spleen ([13]; mean ± SD): 2.5 ± 0.2 % (× 10^-3)

— PMC2755535 (Archives of toxicology, 2009)
